From publication PMC4846294 (Bioorganic & medicinal chemistry, 2016)
“Also recorded” adds a separate entry of the source. Like-named read-outs stand apart in the source and are kept apart here.

What was measured:
[1] = biological target: T1, LAP (from porcine kidney microsomes) (Sus scrofa, UniProt P15145); assay: In vitro LAP cleavage assay; type: in vitro ADME; conditions: for % Cleavage by LAP: area ratio of parent drug and prodrug (HPLC); for % Cleavage by LAP / Specific Activity of LAP: pH 7.2, 37 °C; for Cleavage with a large amount of LAP (in words): 1.5 units of LAP; for Specific Activity of LAP: rate study; for Cleavage rate relative to corresponding serinamide analogue: glycinamide versus serinamide prodrug of the same isomer
T1 sequence (P15145 1-963): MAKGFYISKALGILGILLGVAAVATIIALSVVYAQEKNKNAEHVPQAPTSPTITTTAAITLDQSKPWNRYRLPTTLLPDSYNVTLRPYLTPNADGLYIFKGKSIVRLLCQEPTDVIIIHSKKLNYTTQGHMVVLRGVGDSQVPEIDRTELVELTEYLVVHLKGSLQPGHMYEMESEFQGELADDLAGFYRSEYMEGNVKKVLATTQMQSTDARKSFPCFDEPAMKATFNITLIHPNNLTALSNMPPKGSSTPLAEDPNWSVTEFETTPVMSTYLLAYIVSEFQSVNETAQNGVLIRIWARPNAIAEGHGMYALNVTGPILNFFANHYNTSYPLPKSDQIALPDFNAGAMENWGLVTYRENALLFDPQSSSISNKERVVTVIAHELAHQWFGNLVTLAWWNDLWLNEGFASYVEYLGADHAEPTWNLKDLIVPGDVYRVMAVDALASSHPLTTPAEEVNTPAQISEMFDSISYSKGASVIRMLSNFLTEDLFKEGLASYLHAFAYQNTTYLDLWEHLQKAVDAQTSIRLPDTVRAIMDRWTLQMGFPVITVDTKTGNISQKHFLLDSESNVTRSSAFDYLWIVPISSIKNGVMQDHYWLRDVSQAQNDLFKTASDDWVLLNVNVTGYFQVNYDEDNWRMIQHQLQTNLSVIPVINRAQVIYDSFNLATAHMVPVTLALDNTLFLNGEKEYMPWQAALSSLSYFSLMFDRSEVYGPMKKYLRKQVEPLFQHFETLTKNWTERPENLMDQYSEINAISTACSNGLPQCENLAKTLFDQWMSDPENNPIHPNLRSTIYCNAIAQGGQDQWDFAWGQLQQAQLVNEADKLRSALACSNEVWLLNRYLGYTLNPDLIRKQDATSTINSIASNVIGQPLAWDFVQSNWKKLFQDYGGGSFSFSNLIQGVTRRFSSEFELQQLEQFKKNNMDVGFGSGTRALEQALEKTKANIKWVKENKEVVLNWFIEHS

[2] = test system: human cancer cell lines [SK-OV-3 (ovarian), NCI-H460 (lung), and DU-145 (prostate)]; assay: SRB cytotoxicity, stated across all three cell lines; type: cell-based; conditions: for GI50 values described in words: parent drugs, three cell lines
HUVECs [3] = assay: In vitro HUVEC tubule disruption assay; type: cell-based, human; conditions: for Disruption of capillary-like network of tubules (HUVECs): concentration of 0.1 μM; for Disruption of HUVEC tubular network on matrigel: concentration of 1.0 μM
In short: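 HUVECs (124,000 cells in M200 growth factors) plated on Matrigel (9.5 mg/mL) that had been pre-set 60 min at 37 °C; cells incubated 16 h at 37 °C to form tubule network. Test compound then added at 0.01, 0.1 or 1.0 μM. Network photographed, 9 fields/well, 40x objective.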

NCI-H460 (lung) = assay: SRB cytotoxicity assay, NCI-H460; type: cell-based, human; conditions: read-out: GI50 SRB Assay NCI-H460; 48 h treatment; average of n ≥ 3
SK-OV-3 (ovarian) = assay: SRB cytotoxicity assay, SK-OV-3; type: cell-based, human; conditions: read-out: GI50 SRB Assay SK-OV-3; 48 h treatment; average of n ≥ 3
tubulin = assay: Colchicine binding assay; conditions: inhibitor 5 μM; 1.0 μM tubulin, 5.0 μM [3H]colchicine
DU-145 (prostate) = assay: SRB cytotoxicity assay, DU-145; type: cell-based, human; conditions: read-out: GI50 SRB Assay DU-145; 48 h treatment; average of n ≥ 3
[4] = test system: MDA-MB-231-luc human breast tumor; assay: In vivo dynamic bioluminescence imaging; design: species or system SCID mice; conditions: for BLI signal compared with baseline (significance): 4 h and 24 h
HUVECs [5] = conditions: cited from earlier work

Compound: COc1ccc(/C=C\c2cc(OC)c(OC)c(OC)c2)cc1NC(=O)[C@@H](N)CO.Cl [AVE8062, reference compound]
- Cleavage by LAP (in words) [1]: effectively cleaved

Compound: COc1ccc2c(c1NC(=O)[C@@H](N)CO)CCC=C2c1cc(OC)c(OC)c(OC)c1.Cl [Compound 38, (S)-2-Amino-3-hydroxy-N-(2-methoxy-5-(3,4,5-trimethoxyphenyl)-7,8-dihydronaphthalen-1-yl)propanamide hydrochloride]
- % Cleavage by LAP [1]: < 10%

Compound: COc1ccc(/C=C\c2cc(OC)c(OC)c(OC)c2)c(N)c1N [Compound 8, (Z)-2-(2′,3′-Diamino-4′-methoxyphenyl)-1-(3,4,5-trimethoxyphenyl)ethene]
- GI50 values described in words [2]: highly potent
- Disruption of capillary-like network of tubules (HUVECs) (HUVECs [3]): significant disruption
- Disruption of HUVEC tubular network on matrigel (HUVECs [3]): extensive disruption

Compound: COc1ccc(/C=C\c2cc(OC)c(OC)c(OC)c2)c(NC(=O)[C@@H](N)CO)c1NC(=O)[C@@H](N)CO.Cl.Cl [Compound 23, (2S, 2'S)-N, N’-(3-methoxy-6-((Z)-3,4,5-trimethoxystyryl)-1,2-phenylene)bis(2-amino-3-hydroxypropanamide) dihydrochloride]
- Cleavage by LAP (in words) [1]: resistant to LAP mediated cleavage
- Cleavage with a large amount of LAP (in words) [1]: did not result in any observable cleavage

Compound: COc1ccc(/C=C/c2cc(OC)c(OC)c(OC)c2)c(NC(=O)C(N)CO)c1.Cl (stereo in doubt) [Compound 17, (S,E)-2-amino-3-hydroxy-N-(5-methoxy-2-(3,4,5-trimethoxystyryl)phenyl)propanamide hydrochloride]
- Cleavage by LAP (in words) [1]: effectively cleaved

Compound: COc1ccc(/C=C\c2cc(OC)c(OC)c(OC)c2)c(N)c1 [Compound 7, (Z)-2-(2′-amino-4′-methoxyphenyl)-1-(3,4,5-trimethoxyphenyl)ethene]
- GI50 values described in words [2]: highly potent

Compound: (Z)-2-(2'-Methoxy-4'-aminophenyl)-1-(3,4,5-trimethoxyphenyl)ethene hydrochloride [Compound 9]
- GI50 (NCI-H460 (lung)): 26.3 ± 16.1 nM
- GI50 (SK-OV-3 (ovarian)): 7.35 ± 3.5 nM
- Inhibition of Colchicine Binding (% Inhibition±SD) (tubulin): 75±0.90%
- GI50 (DU-145 (prostate)): 28.5 ± 23.2 nM

Compound: COc1ccc(/C=C\c2cc(OC)c(OC)c(OC)c2)c(NC(=O)[C@@H](N)CO)c1.Cl [Compound 15, (S,Z)-2-amino-3-hydroxy-N-(5-methoxy-2-(3,4,5-trimethoxystyryl)phenyl)propanamide hydrochloride]
- Cytotoxicity against selected human cancer cell lines (in words) [2]: significant cytotoxicity
- Cleavage by LAP (in words) [1]: effectively cleaved
- Specific Activity of LAP [1]: 1.2 μM/min/enzyme unit

Compound: COc1ccc(/C=C\c2cc(OC)c(OC)c(OC)c2)cc1OP(=O)(O)O [CA4P, combretastatin A-4 phosphate, reference compound]
- BLI signal compared with baseline (significance) ([4]; CA4P 120 mg/kg ip): significantly less signal
- BLI signal versus saline control (significance) ([4]; CA4P 120 mg/kg ip, p<0.05): significantly different from saline

Compound: COc1ccc(/C=C\c2cc(OC)c(OC)c(OC)c2)c(NC(=O)CN)c1.Cl [Compound 16, (Z)-2-amino-N-(5-methoxy-2-(3,4,5-trimethoxystyryl)phenyl)acetamide hydrochloride]
- Cytotoxicity against selected human cancer cell lines (in words) [2]: significant cytotoxicity
- Cleavage by LAP (in words) [1]: quantitative cleavage; also recorded: quantitatively cleaved
- % Cleavage by LAP [1]: 100%
- Cleavage rate relative to corresponding serinamide analogue [1]: 150 times
- Specific Activity of LAP [1]: 180 μM/min/enzyme unit

Compound: COc1ccc(/C=C\c2cc(OC)c(OC)c(OC)c2)c(N)c1N.Cl [Compound 10, (Z)-2-(2′,3′-Diamine hydrochloride-4′-methoxyphenyl)-1-(3,4,5-trimethoxyphenyl)ethene]
- Disruption of capillary-like network of tubules (HUVECs) (HUVECs [3]): significant disruption
- Disruption of HUVEC tubular network on matrigel (HUVECs [3]): extensive disruption
- Reduction in light emission (BLI) relative to baseline ([4]; 80 mg/kg ip, 2 h post treatment, 17 min time-point): approximately 95%
- Reduction in bioluminescence compared to saline control ([4]; 80 mg/kg, 2 h post treatment): greater than 95%

Compound: COc1ccc(/C=C/c2cc(OC)c(OC)c(OC)c2)c(NC(=O)CN)c1.Cl [Compound 18, (E)-2-amino-N-(5-methoxy-2-(3,4,5-trimethoxystyryl)phenyl)acetamide hydrochloride]
- Cytotoxicity against selected human cancer cell lines (in words) [2]: more cytotoxic than the corresponding serinamide AAPC 17
- Cleavage by LAP (in words) [1]: quantitative cleavage; also recorded: quantitatively cleaved
- % Cleavage by LAP [1]: 100%
- Cleavage rate relative to corresponding serinamide analogue [1]: more than 100 times

Compound: COc1ccc2c(c1NC(=O)CN)CCCC=C2c1cc(OC)c(OC)c(OC)c1.Cl [Compound 45, 2-Amino-N-(3-methoxy-9-(3,4,5-trimethoxyphenyl)-6,7-dihydro-5H-benzo[7]annulen-4-yl)acetamide hydrochloride]
- % Cleavage by LAP [1]: 100%

Compound: COc1ccc(/C=C\c2cc(OC)c(OC)c(OC)c2)c(NC(=O)[C@@H](N)CO)c1NC(=O)[C@@H](N)CO [Compound 22, (2S, 2'S)-N, N’-(3-methoxy-6-((Z)-3,4,5-trimethoxystyryl)-1,2-phenylene)bis(2-amino-3-hydroxypropanamide)]
- Cleavage by LAP (in words) [1]: resistant to LAP mediated cleavage
- Cleavage with a large amount of LAP (in words) [1]: did not result in any observable cleavage

Compound: COc1ccc(/C=C\c2cc(OC)c(OC)c(OC)c2)c(NC(=O)CN)c1NC(=O)CN.Cl.Cl [Compound 24, (Z)-N,N'-(3-methoxy-6-(3,4,5-trimethoxystyryl)-1,2-phenylene)bis(2-aminoacetamide)]
- Cleavage by LAP (in words) [1]: resistant to LAP mediated cleavage
- Disappearance of the prodrug on LAP treatment ([1]; LAP 0.12 units, by 25 h): greater than 95%
- % Cleavage by LAP [1]: <10-90%

Compound: COc1ccc2c(c1N)CCCC=C2c1cc(OC)c(OC)c(OC)c1 [Compound 33, 1-Amino-2-methoxy-5-(3’,4’,5’-trimethoxyphenyl)-benzosuber-5-ene]
- GI50 values described in words [2]: highly potent
- HUVEC tubule disruption and cell rounding effect (HUVECs [5]; 0.1 μM): significant tubule disruption and cell rounding effect
- HUVEC tubule disruption and cell rounding effect (HUVECs [5]; 1 μM): greatly enhanced
- HUVEC tube disruption and cell rounding capability (HUVECs [5]): robust tubule disruption

Compound: COc1ccc2c(c1NC(=O)[C@@H](N)CO)CCCC=C2c1cc(OC)c(OC)c(OC)c1.Cl [Compound 39, (S)-2-Amino-3-hydroxy-N-(3-methoxy-9-(3,4,5-trimethoxyphenyl)-6,7-dihydro-5H-benzo[7]annulen-4-yl)propanamide hydrochloride]
- GI50 (NCI-H460 (lung)): 53800 ± 864 nM
- % Cleavage by LAP [1]: < 10%
- GI50 (DU-145 (prostate)): 69400 ± 31300 nM

Compound: COc1ccc2c(c1NC(=O)CN)CCC=C2c1cc(OC)c(OC)c(OC)c1.Cl [Compound 44, 2-Amino-N-(2-methoxy-5-(3,4,5-trimethoxyphenyl)-7,8-dihydronaphthalen-1-yl)acetamide hydrochloride]
- % Cleavage by LAP [1]: 100%
- Specific Activity of LAP [1]: 15.5 μM/min/enzyme unit
- BLI signal versus saline control (significance) ([4]; 5 mg/kg ip, 4 h time point): not significantly different from saline control
- BLI signal versus saline control (significance) ([4]; 15 mg/kg ip, p<0.05): significantly different from saline
- BLI signal compared with baseline (significance) ([4]; 10 or 15 mg/kg ip): significantly less signal
